Measurements: ChEMBL document CHEMBL3596155, “Optimization of rhodanine scaffold for the development of protein-protein interaction inhibitors” (Bioorg Med Chem, 2015)
Active and inactive are the calls of the source. No cut-off for these calls is given here.

What was measured:
[1] = molecular target: Human immunodeficiency virus type 1 integrase (Human immunodeficiency virus 1) (UniProt Q7ZJM1); assay: Inhibition of HIV1 His6-tagged integrase assessed as inhibition of interaction with recombinant flag-tagged LEDGF/p75 at 100 uM incubated for 30 mins prior to substrate addition measured after 1 hr by AlphaScreen assay
Human immunodeficiency virus type 1 integrase (Human immunodeficiency virus 1), sequence (Q7ZJM1 as listed by the source): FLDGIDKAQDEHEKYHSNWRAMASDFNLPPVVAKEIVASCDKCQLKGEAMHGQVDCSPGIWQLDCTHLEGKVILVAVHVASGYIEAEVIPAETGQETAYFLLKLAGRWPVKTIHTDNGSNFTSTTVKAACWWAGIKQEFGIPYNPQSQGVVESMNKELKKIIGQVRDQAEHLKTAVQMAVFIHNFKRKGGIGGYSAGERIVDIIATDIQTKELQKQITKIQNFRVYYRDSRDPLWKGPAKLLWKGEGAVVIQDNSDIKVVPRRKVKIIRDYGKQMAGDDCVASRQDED
Method in brief: (§1)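 AlphaScreen in 25 mM Tris-HCl pH 7.4, 150 mM NaCl, 1 mM MgCl2, 0.01% Tween-20 and 0.1% BSA. His6-integrase (300 nM final) was preincubated with compound for 30 min at 4°C. Flag-LEDGF/p75 (100 nM) was then added for 1 h at 4°C. Ni-chelate acceptor and anti-flag donor beads (20 μg/ml each) followed for 1 h at 30°C, protected from light. Acceptor emission was read.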

[2] = molecular target: Human immunodeficiency virus type 1 integrase (Human immunodeficiency virus 1, UniProt Q7ZJM1); assay: Inhibition of HIV1 His6-tagged integrase assessed as inhibition of interaction with recombinant flag-tagged LEDGF/p75 incubated for 30 mins prior to substrate addition measured after 1 hr by AlphaScreen assay; method in brief: as §1
Human immunodeficiency virus type 1 integrase, sequence (Q7ZJM1 whole entry): as the sequence (Q7ZJM1 as listed by the source) above

[3] = Selectivity index, ratio of CC50 for human MT4 cells to EC50 for HIV 3B; assay type: toxicity, cell-based; conditions: read-out: Ratio CC50/EC50
Method in brief: (§2)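 HIV(IIIB) stock titrated on MT-4 cells to set the CCID50. MT-4 cells were infected with 100-300 CCID50 in the presence of five-fold serial compound dilutions. Protection from virus-induced cytopathic effect was read spectrophotometrically as MTT reduction to formazan by viable cells. EC50 is the concentration giving 50% protection. CC50 was determined in parallel on cells.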

[4] = test system: Human immunodeficiency virus; assay: Antiviral activity against HIV 3B infected in human MT4 cells assessed as inhibition of virus-induced cytopathic effect by MTT assay; assay type: functional, organism-based; conditions: Human immunodeficiency virus 1, 3B; method in brief: as §2

inhibition [1]	IC50 [2] [µM]	SMILES	selectivity ratio [3]	EC50 [4] [µM]
47%		COc1ccc(/C=C2\SC(=S)N(C(C)C(=O)O)C2=O)cc1 (stereo not given)		
54%	> 100	CCC(C(=O)O)N1C(=O)/C(=C/c2ccc(OC)cc2)SC1=S (stereo not given)		
	41.3	COc1ccc(/C=C2\SC(=S)N(C(C(=O)O)C(C)C)C2=O)cc1 (stereo not given)		
inactive		COc1ccc(/C=C2\SC(=S)N(C(C(=O)O)C(C)C)C2=O)cc1OC (stereo not given)		
89%	18.7	CC(C)C(C(=O)O)N1C(=O)/C(=C/c2cccc3ccccc23)SC1=S (stereo not given)		
	25	CCOc1cc(/C=C2\SC(=S)N(C(C(=O)O)C(C)C)C2=O)ccc1O (stereo not given)		
43%		COc1cc(/C=C2\SC(=S)N(C(C(=O)O)C(C)C)C2=O)ccc1O (stereo not given)		
77%	43.7	CC(C)C(C(=O)O)N1C(=O)/C(=C/c2ccc(O)cc2)SC1=S (stereo not given)		

Second part, the molecule before the results:

SMILES	inhibition [1]	IC50 [2] [µM]	selectivity ratio [3]	EC50 [4] [µM]
COc1ccc(/C=C2\SC(=S)N(C(C)CC(=O)O)C2=O)cc1 (stereo not given)	29%			
CCOc1cc(/C=C2\SC(=S)N(C(C(=O)O)C(C)C)C2=O)ccc1OC (stereo not given)	20%			
COc1ccc2nc(/C=C3\SC(=S)N(C(C(=O)O)C(C)C)C3=O)ccc2c1 (stereo not given)		15.8		
COc1ccc(/C=C2\SC(=S)N(CC(=O)O)C2=O)cc1	36%			
COc1ccc(/C=C2\SC(=S)N(CCC(=O)O)C2=O)cc1	66%	> 100	61	2.41
CCOc1ccc(/C=C2\SC(=S)N(C(C(=O)O)C(C)C)C2=O)cc1OC (stereo not given)	28%			
